From ChEMBL document CHEMBL1123543, “3,7-Diazabicyclane: a new narcotic analgesic” (J Med Chem, 1986)
The source made the active and inactive calls.

What was measured:
Mus musculus [1] = test: Effective dose for analgetic activity on subcutaneous administration in mice using Writhing test; assay type: functional; conditions: sc
How it was run: (§1)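 Mouse acetic acid writhing assay. Compounds were given as methanesulfonic acid salts, dissolved in deionized water and injected subcutaneously. ED50 values and 95% confidence limits were calculated by the Litchfield–Wilcoxon method.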

Rattus norvegicus [2] = test: Effective dose for analgetic activity on intracerebroventricular administration in rats using tail flick test; assay type: functional
How it was run: (§2)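 Rats had cannulae stereotaxically implanted in the lateral ventricle (AP 0.0, L 2.0 from bregma, 3.5 mm below dura) and recovered for 2 weeks. Methanesulfonate salts in artificial rat CSF were injected icv at 10 μL over 30 s, with doses given as total amount. CSF alone served as control. After 0.5 h of acclimation in restraint, the tail was immersed 5 cm in 55 °C water at 5, 10, 15 and 20 min. Withdrawal latency was timed with a 30 s cutoff, averaging three observations. ED50 and 95% confidence limits were derived by Litchfield–Wilcoxon.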

Opioid receptor = Opioid receptor (Rattus norvegicus, UniProt P33533+P34975+P33535); test: Concentration required to inhibit opiate receptor using radioligand [3H]- Etorphine; assay type: protein assay
Mus musculus [3] = test: Effective dose for analgetic activity on subcutaneous administration in mice using Writhing test; Inactive; assay type: functional, organism-based; how it was run: as §1
Rattus norvegicus [4] = test: Effective dose for analgetic activity on intracerebroventricular administration in rats using tail flick test; Inactive; assay type: functional, organism-based; how it was run: as §2
Mus musculus [5] = test: Effective dose for analgetic activity on subcutaneous administration in mice using Writhing test; Inactive at 460 uM/kg; assay type: functional, organism-based; how it was run: as §1
Rattus norvegicus [6] = test: Effective dose for analgetic activity on intracerebroventricular administration in rats using tail flick test; Inactive at 780 nM; assay type: functional, organism-based; how it was run: as §2

| SMILES | ED50 (Mus musculus [1]) | ED50 (Rattus norvegicus [2]) | IC50 (Opioid receptor) | ED50 (Mus musculus [3]) | ED50 (Rattus norvegicus [4]) | ED50 (Mus musculus [5]) | ED50 (Rattus norvegicus [6]) |
| --- | --- | --- | --- | --- | --- | --- | --- |
| CN1CC[C@]23c4c5ccc(O)c4O[C@H]2[C@@H](O)C=C[C@H]3[C@H]1C5 [MORPHINE] | 3 µmol/kg | 23 nM |  |  |  |  |  |
| COC(c1cccc(O)c1)C1C2CN(C)CC1CN(C)C2 (stereo not drawn) | 0.56 µmol/kg |  | 2300 nM |  |  |  |  |
| COC(c1ccccc1)C1C2CN(C)CC1CN(C)C2 (stereo not drawn) |  |  | 7200 nM | inactive | inactive |  |  |
| CCC(=O)OC(c1cccc(O)c1)C1C2CN(C)CC1CN(C)C2 (stereo not drawn) | 0.85 µmol/kg | 25 nM | 530 nM |  |  |  |  |
| CCC(=O)OC(c1ccccc1)C1C2CN(C)CC1CN(C)C2 (stereo not drawn) |  |  | 7600 nM |  |  | inactive | inactive |
